Test results as given in article PMC9186316 (Toxicological Sciences, 2019).
Read-outs that look alike come from different tables or passages of the source.

Columns and labels:
uterus weight response = system: uterus weight response; parameters: species or system rat; details: predicted and in vivo BMDL50 to BMDU50, rats
Outline: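 Generic rat PBK models used for reverse dosimetry of MCF-7 proliferation and YES concentration-response data. In vitro concentrations corrected for unbound fraction (RED in assay medium and rat serum; 10% FBS medium taken as half the 5% FBS fub), then converted to blood concentrations and dose levels. Literature uterotrophic data: absolute uterus weight increase, not body-weight normalised. BMR 50% over control; BMD50 with 95% BMDL50–BMDU50.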

[1] = Rapid equilibrium dialysis, fraction unbound in rat serum; assay type: in vitro ADME; details: for recovery: rat serum; for fraction unbound: serum
[2] = assay type: in vitro ADME; details: bovine; for recovery: in vitro MCF-7 proliferation assay medium containing 5% FBS; for fraction unbound: in vitro proliferation assay medium with 5% FBS
[3] = Generic PBK model evaluation: predicted versus reported Cmax in rat blood; details: oral administration, rats
Outline: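 The generic PBK model predicted parent-compound blood concentration–time curves after single oral dosing in rats, using partition coefficients calculated from log Pow and hepatic clearance from rat liver S9. Doses matched those of the published in vivo kinetic studies. Predicted Cmax was compared with literature blood data, and the difference was expressed as a fold value.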

[4] = Hepatic clearance by substrate depletion in rat liver S9; assay type: in vitro ADME; details: Sprague-Dawley, liver S9, pH 7.4
Outline: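 Rat liver S9 (pooled, male or female Sprague-Dawley, 0.5 mg/ml) was incubated with 3 µM substrate (added from a 100-fold DMSO stock). Sampling ran 0–90 min against cofactor-free controls, with UPLC quantification. CLint came from the linear part of ln(Ccompound/Ccontrol) versus time. Triplicates, 3 independent studies.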

recovery [1] [%] | fraction unbound [1] | Difference in Cmax between the model predictions and the in vivo kinetic data [3] [fold] | SMILES | Potency comparison from BMD50 values (Figure 8) (uterus weight response) | recovery [2] [%] | fraction unbound [2] | microsomal CLint at 3 µM ([4]; female) [µL/min/mg] | microsomal CLint at 3 µM ([4]; male) [µL/min/mg]
– | – | – | CC(C)(c1ccc(O)cc1)c1ccc(O)cc1 [BPA, bisphenol A] | least potent | – | – | – | –
82 | 0.35 ± 0.07 | 2.2 | O=c1oc2cc(O)ccc2c2oc3cc(O)ccc3c12 [COU, coumestrol] | – | 79 | 0.69 ± 0.034 | – | –
77 | 0.48 ± 0.08 | – | CC/C(=C(/CC)c1ccc(O)cc1)c1ccc(O)cc1 [DES, Diethylstilbestrol] | most potent | 79 | 0.74 ± 0.02 | – | –
– | – | – | C[C@]12CC[C@@H]3c4ccc(O)cc4CC[C@H]3[C@@H]1CC[C@@H]2O [E2, 17β-estradiol] | most potent | – | – | – | –
80 | 0.46 ± 0.03 | – | C#C[C@]1(O)CC[C@H]2[C@@H]3CCc4cc(O)ccc4[C@H]3CC[C@@]21C [EE2, 17α-ethinylestradiol] | most potent | 86 | 0.72 ± 0.18 | – | –
83 | 0.07 ± 0.02 | – | O=c1c(-c2ccc(O)cc2)coc2cc(O)cc(O)c12 [GEN, genistein] | – | 88 | 0.8 ± 0.04 | – | –

SMILES | recovery [1] [%] | fraction unbound [1] | Difference in Cmax between the model predictions and the in vivo kinetic data [3] [fold] | Potency comparison from BMD50 values (Figure 8) (uterus weight response) | recovery [2] [%] | fraction unbound [2] | microsomal CLint at 3 µM ([4]; female) [µL/min/mg] | microsomal CLint at 3 µM ([4]; male) [µL/min/mg]
COc1ccc(C(c2ccc(OC)cc2)C(Cl)(Cl)Cl)cc1 [MXC, methoxychlor] | 76 | 0.27 ± 0.04 | – | – | 77 | 0.73 ± 0.29 | 313 ± 5 | 448 ± 8
